We go through three molecules from ChEMBL document CHEMBL1126202, “Dual-action penems and carbapenems” (J Med Chem, 1992).

Series [1] has as its target Penicillin-binding protein 4 (Staphylococcus aureus) (UniProt P72355). Kind of series: Concentration inhibiting [14C]- Penicillin G binding to Staphylococcus aureus ATCC 29213 Penicillin binding protein 4 41 kDa.
For series [2], the system named is Staphylococcus aureus. In words: In vitro antibacterial activity against Staphylococcus aureus 753 (constitutive beta-lactamase producer). It is filed as functional. The method in brief: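 MIC was determined by agar dilution on Mueller-Hinton agar. Serial 2-fold aqueous dilutions were diluted 10-fold in agar to give final concentrations of 128 to 0.0156 μg/mL. Plates were inoculated by Steers replicator with overnight broth cultures diluted 100-fold.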

The nature of series [3]: Stability in pH 7.4 phosphate buffer at 37 degree C. Format: physicochemical. The method in brief: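 Compounds were held in pH 7.4 phosphate buffer at 37 °C and monitored by reverse-phase HPLC on a PRP-1 column with UV detection at 275–286 nm. The mobile phase was 0.01 M tetradecyltrimethylammonium bromide in pH 8.2 phosphate/acetonitrile. Product-peak decline was followed to at least 50%, and half-life was taken from semilogarithmic plots.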

Series [4] has as its system Staphylococcus aureus. In words: Minimum inhibitory concentration to the Penicillin G binding to Staphylococcus aureus ATCC 29213 PBPs.

As a reminder, the IC90 is the point of the concentration-response curve where the effect stands at 90%. A higher IC90 goes with weaker potency. In the case of `C[C@@H](O)[C@H]1C(=O)N2C(C(=O)[O-])=C(COC(=O)N3CCN(c4cc5c(cc4F)c(=O)c(C(=O)O)cn5C4CC4)CC3)S[C@H]12.[Na+]`, in series [1], the 90% effect concentration (IC90) was 2 µg/mL.
The MIC is the least concentration at which growth counts as inhibited. Take `C[C@@H](O)[C@H]1C(=O)N2C(C(=O)[O-])=C(CO)S[C@H]12.[Na+]`: in series [2], the minimum inhibitory concentration (MIC) was determined as 1 µg/mL.
The term half-life denotes how long it takes for the measured level to halve. Higher therefore signals slow decline. `C[C@@H](O)[C@H]1C(=O)N2C(C(=O)[O-])=C(COC(=O)c3cn(CCF)c4c(F)c(N5CCN(C)CC5)c(F)cc4c3=O)S[C@H]12.[Na+]` had a half-life in series [3] of 52 h. The minimum inhibitory concentration (MIC) in series [4] came to 0.125 µg/mL.
